Reference: ChEMBL document CHEMBL1132324, “Structure-activity relationships in 1,4-benzodioxan-related compounds. 6. Role of the dioxane unit on selectivity for alpha(1)-adrenoreceptor subtypes” (J Med Chem, 1999)

What was measured:
[1] = target: T1, Alpha-1D adrenergic receptor (Homo sapiens) (UniProt P25100); experiment: The binding affinity was evaluated on cloned human alpha-1D adrenergic receptor expressed in chinese hamster ovary(CHO) cells by using [3H]prazosin as radioligand.; assay type: cell-based
T1 sequence (whole entry): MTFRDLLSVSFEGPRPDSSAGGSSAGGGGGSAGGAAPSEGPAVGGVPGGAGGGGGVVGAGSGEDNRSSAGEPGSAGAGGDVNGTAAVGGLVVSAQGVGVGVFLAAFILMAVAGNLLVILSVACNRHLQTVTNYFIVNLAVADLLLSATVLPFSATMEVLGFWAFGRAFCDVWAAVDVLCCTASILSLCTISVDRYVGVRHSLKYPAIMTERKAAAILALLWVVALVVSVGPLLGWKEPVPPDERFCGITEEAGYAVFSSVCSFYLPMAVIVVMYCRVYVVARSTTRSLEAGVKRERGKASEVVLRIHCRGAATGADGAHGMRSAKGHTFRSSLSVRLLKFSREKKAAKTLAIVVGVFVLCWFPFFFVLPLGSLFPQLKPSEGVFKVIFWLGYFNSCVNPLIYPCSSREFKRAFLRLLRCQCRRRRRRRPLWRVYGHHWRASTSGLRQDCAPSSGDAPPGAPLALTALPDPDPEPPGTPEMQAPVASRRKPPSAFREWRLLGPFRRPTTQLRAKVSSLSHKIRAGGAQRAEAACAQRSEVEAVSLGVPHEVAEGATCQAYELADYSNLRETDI
In short: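 Membranes (30 μg protein) from CHO cells stably expressing each human α1 subtype, in 50 mM Tris-HCl pH 7.4. Incubated with 0.1–0.4 nM [3H]prazosin for 30 min at 25 °C, competitor 1 pM–10 μM. Nonspecific binding with 10 μM phentolamine. Ki by Cheng-Prusoff. 2–3 experiments in triplicate.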

[2] = target: T2, Alpha-1D adrenergic receptor (Rattus norvegicus) (UniProt P23944); experiment: Antagonist affinity was expressed as apparent pKb at alpha-1D adrenergic receptor on isolated rat thoracic aorta (Alpha-1D adrenergic receptor); assay type: functional, tissue-based
T2 sequence (whole entry): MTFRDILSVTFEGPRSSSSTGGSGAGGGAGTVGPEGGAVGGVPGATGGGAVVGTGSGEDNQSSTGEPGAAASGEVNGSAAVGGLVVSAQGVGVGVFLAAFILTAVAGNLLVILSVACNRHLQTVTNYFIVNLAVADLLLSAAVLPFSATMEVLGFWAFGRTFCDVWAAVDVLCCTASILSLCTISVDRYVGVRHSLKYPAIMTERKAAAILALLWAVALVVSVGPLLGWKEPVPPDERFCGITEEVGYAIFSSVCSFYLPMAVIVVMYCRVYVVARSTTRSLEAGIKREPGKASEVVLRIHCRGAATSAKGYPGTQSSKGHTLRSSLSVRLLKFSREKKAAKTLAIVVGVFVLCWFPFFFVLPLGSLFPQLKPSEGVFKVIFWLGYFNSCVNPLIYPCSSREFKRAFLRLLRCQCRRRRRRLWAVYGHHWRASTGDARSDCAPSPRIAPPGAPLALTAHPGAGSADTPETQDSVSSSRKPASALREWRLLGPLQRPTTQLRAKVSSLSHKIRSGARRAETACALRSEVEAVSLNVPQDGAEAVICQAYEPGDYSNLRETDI
In short: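 Helicoidal strips of rat thoracic aorta at 1 g tension, with 0.1 μM cocaine and 1 μM propranolol. After ≥1 h equilibration, cumulative (–)-noradrenaline curves at 30-min intervals; the third served as control. Antagonist equilibrated 30 min before the fourth curve. Apparent pKb from log(DR−1) − log[B], 2–3 antagonist concentrations, each tested four times.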

[3] = target: T3, Alpha-1A adrenergic receptor (Rattus norvegicus) (UniProt P43140); experiment: Antagonist affinity was expressed as apparent pKb at alpha-1 adrenoceptors on isolated rat prostatic vas deferens (Alpha-1A adrenergic receptor).; assay type: functional, tissue-based
T3 sequence (whole entry): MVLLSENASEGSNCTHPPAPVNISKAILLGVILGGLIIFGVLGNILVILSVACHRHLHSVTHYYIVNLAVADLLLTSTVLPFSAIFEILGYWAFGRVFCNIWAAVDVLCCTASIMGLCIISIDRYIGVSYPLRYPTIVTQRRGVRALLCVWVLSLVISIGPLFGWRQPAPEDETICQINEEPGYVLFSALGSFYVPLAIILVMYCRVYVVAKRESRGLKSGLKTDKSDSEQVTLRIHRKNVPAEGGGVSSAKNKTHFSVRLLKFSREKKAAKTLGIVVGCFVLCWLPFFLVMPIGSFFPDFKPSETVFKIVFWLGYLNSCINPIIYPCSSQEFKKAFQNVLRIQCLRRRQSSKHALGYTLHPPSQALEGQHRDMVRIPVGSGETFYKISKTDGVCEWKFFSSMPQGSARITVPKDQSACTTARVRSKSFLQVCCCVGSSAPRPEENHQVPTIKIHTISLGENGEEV
In short: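 Rat prostatic vas deferens in Tyrode with 0.1 μM cocaine. Equilibrated 60 min, primed twice with 10 μM noradrenaline, then a control cumulative (–)-noradrenaline curve recorded isometrically. Antagonist equilibrated 30 min before a repeat curve. Apparent pKb = log(DR−1) − log[B], with DR as the ratio of agonist EC50 with/without antagonist. 2–3 antagonist concentrations, each tested four times.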

[4] = system: Alpha-1B adrenergic receptor (Cavia porcellus); experiment: Antagonist affinity was expressed as apparent pKb at alpha-1B adrenergic receptor on isolated Guinea pig spleen (Alpha-1B adrenergic receptor)

pKi [1]: 7.93
pKb [2]: 6.98
pKb [3]: 7.88
pKb [4]: 6.05
Structure (SMILES): COc1cccc(OC)c1OCCNCC1C(=O)c2ccccc2OC1c1ccccc1 (centres undefined)
